Assay results published in paper PMC3846926 (Neuropharmacology, 2010).
Entries after “also recorded” stand apart in the source; their conditions may differ. Values belong to the compound of their own block, whether it stands above or below them.

Assays:
[1] = tested on: ASIC currents in cultured hippocampal neurons; experiment: ASIC currents in primary cultured hippocampal neurons, whole-cell voltage clamp; format: cell-based, mouse; conditions: for Inhibition (potency), grade in words: diarylamidines of Table 1, cultured hippocampal neurons; for effect on rates of desensitization of ASIC currents: sub-maximal concentrations
ASIC current = conditions: Wu et al., 2004, cited from earlier work
[2] = tested on: ENaC channels expressed in oocytes; experiment: ENaC current in Xenopus oocytes, two-electrode voltage clamp; format: cell-based; conditions: 100 µM; for effect on ENaC activities: oocytes; for relative current of ENaC with compound: relative to control without diarylamidine, holding -70 mV
How it was run: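 Defolliculated (collagenase, 60–120 min) stage V–VI Xenopus laevis oocytes were injected with 1 ng ENaC α/β/γ cRNA and kept 3 days at 19 °C in low-Na+ ringer. Two-electrode voltage clamp at −70 mV, 22–26 °C, in ringer pH 7.4. Amiloride superfusion was replaced by amiloride-free solution, then test compound (100 µM) was applied without amiloride. Amiloride-sensitive current recorded at 1 kHz.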

ASIC1a = biological target: T1, ASIC1a (Rattus norvegicus, UniProt P55926); experiment: ASIC1a currents in oocytes; format: cell-based; conditions: 100 µM
T1 sequence (P55926 1-526): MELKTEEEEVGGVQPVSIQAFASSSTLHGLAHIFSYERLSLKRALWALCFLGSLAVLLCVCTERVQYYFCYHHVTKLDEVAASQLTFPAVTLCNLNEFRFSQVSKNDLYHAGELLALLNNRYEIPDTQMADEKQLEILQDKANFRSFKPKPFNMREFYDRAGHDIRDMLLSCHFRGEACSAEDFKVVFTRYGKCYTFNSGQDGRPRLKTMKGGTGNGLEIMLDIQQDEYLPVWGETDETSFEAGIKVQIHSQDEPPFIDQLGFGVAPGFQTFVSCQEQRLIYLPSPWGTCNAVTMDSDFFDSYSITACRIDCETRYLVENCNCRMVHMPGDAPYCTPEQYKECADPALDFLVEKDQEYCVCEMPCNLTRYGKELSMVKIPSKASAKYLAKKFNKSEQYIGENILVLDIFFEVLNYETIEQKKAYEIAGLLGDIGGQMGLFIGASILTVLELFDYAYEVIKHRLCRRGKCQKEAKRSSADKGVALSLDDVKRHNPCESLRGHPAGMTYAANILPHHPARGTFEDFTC

homomeric ASIC1a = biological target: T2, homomeric ASIC1a (Rattus norvegicus, UniProt P55926); experiment: ASIC1a current in transfected CHO cells, patch clamp; format: cell-based
T2 sequence (P55926 1-526): T1 sequence (P55926 1-526)
How it was run: (§1)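 CHO cells in F12 with 10% fetal bovine serum, cotransfected at ~50% confluence with the individual ASIC subunit cDNA (1.8 µg) plus GFP DNA (0.2 µg) per dish. GFP-positive cells whole-cell patch-clamped 48–72 h after plating, held at −60 mV. Activating pH: 6.0 (ASIC1a, 1b), 5.0 (ASIC2a), 6.5 (ASIC3). Test compound perfused 2 min. Currents normalized to control; IC50 from logistic fit; mean ± S.E.M.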

homomeric ASIC1b = biological target: T3, homomeric ASIC1b (Rattus norvegicus, UniProt P55926); experiment: ASIC1b current in transfected CHO cells, patch clamp; format: cell-based; conditions: pH 6, read-out: inhibition of ASIC1b current
T3 sequence (P55926 1-559 isoform P55926-3): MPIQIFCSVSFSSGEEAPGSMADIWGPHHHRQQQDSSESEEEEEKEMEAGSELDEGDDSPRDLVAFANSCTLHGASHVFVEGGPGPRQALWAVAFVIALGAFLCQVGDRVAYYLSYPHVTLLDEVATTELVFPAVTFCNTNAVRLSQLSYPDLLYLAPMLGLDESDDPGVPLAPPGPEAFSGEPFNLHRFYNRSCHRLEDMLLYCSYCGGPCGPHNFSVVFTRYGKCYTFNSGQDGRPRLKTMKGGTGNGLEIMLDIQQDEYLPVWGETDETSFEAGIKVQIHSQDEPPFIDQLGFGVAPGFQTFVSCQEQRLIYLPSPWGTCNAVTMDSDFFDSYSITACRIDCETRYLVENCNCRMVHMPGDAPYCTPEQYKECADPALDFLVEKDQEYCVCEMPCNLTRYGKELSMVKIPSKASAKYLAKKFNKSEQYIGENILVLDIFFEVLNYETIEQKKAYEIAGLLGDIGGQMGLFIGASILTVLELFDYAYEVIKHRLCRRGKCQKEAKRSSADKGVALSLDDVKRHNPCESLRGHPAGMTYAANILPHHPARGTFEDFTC
How it was run: as §1

homomeric ASIC2a = biological target: T4, homomeric ASIC2a (Rattus norvegicus, UniProt Q62962); experiment: ASIC2a current in transfected CHO cells, patch clamp; format: cell-based; conditions: pH 5, read-out: inhibition of ASIC2a current
T4 sequence (Q62962 1-512): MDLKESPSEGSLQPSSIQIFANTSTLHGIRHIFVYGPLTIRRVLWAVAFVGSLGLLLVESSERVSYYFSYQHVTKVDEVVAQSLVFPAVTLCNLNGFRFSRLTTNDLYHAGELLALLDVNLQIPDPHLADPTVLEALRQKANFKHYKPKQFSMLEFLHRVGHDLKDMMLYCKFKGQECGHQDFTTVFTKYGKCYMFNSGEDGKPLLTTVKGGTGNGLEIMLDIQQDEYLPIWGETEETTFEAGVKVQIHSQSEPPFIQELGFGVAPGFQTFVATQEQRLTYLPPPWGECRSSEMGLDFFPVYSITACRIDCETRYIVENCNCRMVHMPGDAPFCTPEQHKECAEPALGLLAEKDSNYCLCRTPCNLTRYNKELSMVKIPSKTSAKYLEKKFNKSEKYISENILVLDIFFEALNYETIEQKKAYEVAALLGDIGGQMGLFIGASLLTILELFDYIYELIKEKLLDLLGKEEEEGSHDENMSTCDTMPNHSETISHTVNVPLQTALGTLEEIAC
How it was run: as §1

homomeric ASIC3 = biological target: T5, homomeric ASIC3 (Rattus norvegicus, UniProt O35240); experiment: ASIC3 current in transfected CHO cells, patch clamp; format: cell-based; conditions: pH 6.5, read-out: inhibition of ASIC3 current
T5 sequence (O35240 1-533): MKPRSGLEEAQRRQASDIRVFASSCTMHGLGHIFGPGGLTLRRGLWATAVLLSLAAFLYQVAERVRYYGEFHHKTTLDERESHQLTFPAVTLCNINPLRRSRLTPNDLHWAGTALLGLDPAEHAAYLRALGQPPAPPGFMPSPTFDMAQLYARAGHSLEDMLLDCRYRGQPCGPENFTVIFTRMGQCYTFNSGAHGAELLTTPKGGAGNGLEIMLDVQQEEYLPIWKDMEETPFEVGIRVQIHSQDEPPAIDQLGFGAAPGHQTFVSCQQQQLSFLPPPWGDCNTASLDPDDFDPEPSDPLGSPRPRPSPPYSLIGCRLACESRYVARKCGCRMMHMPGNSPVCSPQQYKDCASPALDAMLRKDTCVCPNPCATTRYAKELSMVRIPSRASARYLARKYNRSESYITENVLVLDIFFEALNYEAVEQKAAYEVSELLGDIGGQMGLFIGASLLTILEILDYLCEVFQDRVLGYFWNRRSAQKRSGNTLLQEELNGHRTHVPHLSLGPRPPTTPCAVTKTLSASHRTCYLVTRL
How it was run: as §1

[3] = tested on: cultured hippocampal neurons; format: cell-based, mouse; conditions: 10 µM, current clamp
ENaC = conditions: read-out: IC50 on ENaC; very weak inhibition; ref Ugawa et al., 2007; cited from earlier work
[4] = 200 µM, cultured hippocampal neurons

SMILES: N=C(N)NC(=O)c1nc(Cl)c(N)nc1N [Amiloride]
- effect on desensitization of ASIC current ([1]; amiloride 80 µM co-applied with pH 5.8): did not accelerate; also recorded: little effect
- desensitization time constant of ASIC currents ([1]; amiloride 80 µM co-applied with pH 5.8, control 0.83 ± 0.15 s): 0.72 ± 0.14 s
- IC50 (ASIC current; read-out: IC50 on ASIC current, ref Waldmann et al., 1997): 10 to 20 µM
- concentration required to completely block the neuronal ASIC currents (ASIC current; ref Baron et al., 2002): 200 to 500 µM

SMILES: CC1(C)[C@@H](OC(=O)CCC(=O)O)CC[C@]2(C)[C@H]3C(=O)C=C4[C@@H]5C[C@@](C)(C(=O)O)CC[C@]5(C)CC[C@@]4(C)[C@]3(C)CC[C@@H]12 [Carbenoxolone]
- effect on ASIC currents [1, 4]: failed to inhibit; also recorded: did not inhibit

- block of ASIC1a currents in oocytes (ASIC1a): almost completely
SMILES: N=C(N)c1ccc(-c2cc3ccc(C(=N)N)cc3[nH]2)cc1 [DAPI, 4′,6-diamidino-2-phenylindole]
- Inhibition (potency), grade in words [1]: Strong inhibition
- effect on rates of desensitization of ASIC currents [1]: did not have marked effects
- effect on ENaC activities [2]: did not inhibit; also recorded: ineffective
- relative current of ENaC with compound [2]: 0.98 ± 0.04

- block of ASIC1a currents in oocytes (ASIC1a): almost completely
- IC50 (homomeric ASIC1a): ~3 µM
- inhibition at 3 µM (homomeric ASIC1a; CHO, pH 6, read-out: inhibition of ASIC1a current): 39 ± 3.8%
- inhibition at 3 µM (homomeric ASIC1b): 92 ± 0.5%
- inhibition at 3 µM (homomeric ASIC2a): 51 ± 6.1%
- inhibition at 3 µM (homomeric ASIC3): 74 ± 0.6%
SMILES: N=C(N)c1ccc(/N=N/Nc2ccc(C(=N)N)cc2)cc1 [Diminazene]
- desensitization time constant of ASIC currents ([1]; 1 µM by perfusion, control 1.7 ± 0.2 s): 0.4 ± 0.1 s
- Inhibition (potency), grade in words [1]: Strong inhibition
- desensitization time constant of ASIC currents ([1]; diminazene 3 µM co-applied with pH 5.8, control 1.6 ± 0.3 s): 0.4 ± 0.1 s
- effect on ENaC activities [2]: did not inhibit; also recorded: ineffective
- relative current of ENaC with compound [2]: 1.11 ± 0.05
- effect on low pH-induced depolarization and excitation [3]: dramatically attenuated; also recorded: markedly attenuated

- IC50 [1]: 1500 nM
SMILES: N=C(N)c1ccc(/C=C/c2ccc(C(=N)N)cc2O)cc1 [Hydroxystilbamidine]
- Inhibition (potency), grade in words [1]: Strong inhibition
- effect on rates of desensitization of ASIC currents [1]: did not have marked effects
- effect on ENaC activities ([2]; listed as HSB): did not inhibit
- relative current of ENaC with compound [2]: 1.02 ± 0.04

SMILES: O=C(Nc1cccc(C2=NCCN2)c1)Nc1cccc(C2=NCCN2)c1 [Imidocarb]
- inhibition of ASIC currents [1, 4]: Inhibit 42 ± 7% at 200 µM

SMILES: N=C(N)c1ccc2cc(OC(=O)c3ccc(N=C(N)N)cc3)ccc2c1 [Nafamostat]
- IC50 (ENaC): ~1 mM

SMILES: Cn1cc(NC(=O)c2cc(NC(=O)CN=C(N)N)cn2C)cc1C(=O)NCCC(=N)N [Netropsin]
- effect on ASIC currents ([1]; 100 µM, cultured hippocampal neurons): did not inhibit
- effect on ASIC currents ([1]; concentration not given): without effect; also recorded: failed to inhibit

- block of ASIC1a currents in oocytes (ASIC1a): 77%
SMILES: N=C(N)c1ccc(OCCCCCOc2ccc(C(=N)N)cc2)cc1 [Pentamidine]
- Inhibition (potency), grade in words [1]: Inhibition
- effect on rates of desensitization of ASIC currents [1]: did not have marked effects
- effect on ENaC activities [2]: did not inhibit; also recorded: ineffective
- relative current of ENaC with compound [2]: 1.02 ± 0.03

SMILES: Cc1ccc(C(=O)Nc2ccc(S(=O)(=O)O)c3cc(S(=O)(=O)O)cc(S(=O)(=O)O)c23)cc1NC(=O)c1cccc(NC(=O)Nc2cccc(C(=O)Nc3cc(C(=O)Nc4ccc(S(=O)(=O)O)c5cc(S(=O)(=O)O)cc(S(=O)(=O)O)c45)ccc3C)c2)c1 [suramin]
- effect on ASIC currents ([1]; 500 µM, cultured hippocampal neurons): failed to inhibit
